Source: ChEMBL document CHEMBL1250428, “Identification of novel bacterial histidine biosynthesis inhibitors using docking, ensemble rescoring, and whole-cell assays” (Bioorg Med Chem, 2010)
Activity calls are given as the source filed them. The rule behind the calls is not given here.

How the values were obtained:
[1] = test system: Staphylococcus aureus; assay: Antibacterial activity against methicillin-resistant Staphylococcus aureus USA300 assessed as growth inhibition at 10 mg/ml after 16 to 20 hrs; format: functional, organism-based
Outline: (§1)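 Disc diffusion assay. Sterile filter discs soaked with 10 µl of a 10 mg/ml compound solution were placed on evenly inoculated LB or minimal medium agar, then incubated 16–20 h at 37 °C. Growth inhibition was scored by eye on a graded scale from strong inhibition through weak or partial inhibition to none. DMSO served as the negative control.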

[2] = test system: Escherichia coli; assay: Antibacterial activity against clinical isolate of Escherichia coli assessed as growth inhibition at 10 mg/ml after 16 to 20 hrs; format: functional, organism-based
Outline: (§2)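 Disc diffusion: sterile filter discs loaded with 10 µl of a 10 mg/ml compound solution were placed on evenly inoculated LB or minimal medium agar plates and incubated 16–20 h at 37 °C. Growth inhibition around each disc was scored qualitatively (weak, partial, or strong). Controls were 10 µl of 1 mg/ml ampicillin and DMSO.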

[3] = test system: Pseudomonas aeruginosa; assay: Antibacterial activity against Pseudomonas aeruginosa PAO1 assessed as growth inhibition at 10 mg/ml after 16 to 20 hrs; format: functional, organism-based; outline: as §2
[4] = test system: Staphylococcus aureus; assay: Antibacterial activity against clinical isolate of Staphylococcus aureus assessed as growth inhibition at 10 mg/ml after 16 to 20 hrs; format: functional, organism-based; outline: as §2
[5] = test system: Escherichia coli; assay: Antibacterial activity against Escherichia coli 1655 assessed as growth inhibition at 10 mg/ml after 16 to 20 hrs; format: functional, organism-based; outline: as §2
[6] = test system: Staphylococcus aureus; assay: Antibacterial activity against methicillin-resistant Staphylococcus aureus Mu50 assessed as growth inhibition at 10 mg/ml after 16 to 20 hrs; format: functional, organism-based; outline: as §1
[7] = test system: Staphylococcus aureus; assay: Antibacterial activity against methicillin-resistant Staphylococcus aureus Mu50 assessed as growth inhibition at 10 mg/ml after 16 to 20 hrs in presence of 0.2 mM L-histidine; format: functional, organism-based
Outline: (§3)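 Histidine complementation disc assay. Discs soaked with 10 µl of a 10 mg/ml compound solution were placed on evenly inoculated minimal medium agar supplemented with 0.2 mM L-histidine, then incubated 16–20 h at 37 °C. Inhibition zones were scored by eye on a graded scale (strong, weak, partial, none).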

[8] = test system: Staphylococcus aureus; assay: Antibacterial activity against methicillin-resistant Staphylococcus aureus USA300 assessed as growth inhibition at 10 mg/ml after 16 to 20 hrs in presence of 0.2 mM L-histidine; format: functional, organism-based; outline: as §3
[9] = test system: Pseudomonas aeruginosa; assay: Antibacterial activity against Pseudomonas aeruginosa PAO1 assessed as growth inhibition at 10 mg/ml after 16 to 20 hrs in presence of 0.2 mM L-histidine; format: functional, organism-based
Outline: (§4)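 Histidine complementation: minimal medium agar plates were supplemented with 0.2mM L-histidine and evenly inoculated. Filter discs soaked with 10 µl of 10 mg/ml compound were applied, and plates were incubated 16–20 h at 37 °C. Inhibition was scored qualitatively. Ampicillin (10 µl, 1 mg/ml) and DMSO served as controls.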

[10] = test system: Escherichia coli; assay: Antibacterial activity against Escherichia coli 1655 assessed as growth inhibition at 10 mg/ml after 16 to 20 hrs in presence of 0.2 mM L-histidine; format: functional, organism-based; outline: as §4
[11] = Cytotoxicity against human CL1 cells expressing hTERT assessed as cell viability at 100 ug/ml after 24 hrs by trypan blue exclusion assay; format: cell-based
[12] = Cytotoxicity against human CL1 cells expressing hTERT assessed as cell viability at 100 ug/ml after 24 hrs by MTT assay; format: cell-based
[13] = test system: Escherichia coli; assay: Antibacterial activity against Escherichia coli 1655 assessed as growth inhibition at 1 mg/ml after 16 to 20 hrs in presence of 0.2 mM L-histidine; format: functional, organism-based
[14] = test system: Staphylococcus aureus; assay: Antibacterial activity against methicillin-resistant Staphylococcus aureus USA300 assessed as growth inhibition at 1 mg/ml after 16 to 20 hrs in presence of 0.2 mM L-histidine; format: functional, organism-based
Outline: (§5)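 Discs carrying 10 µl of a 1 mg/ml solution were placed on evenly inoculated minimal medium agar containing 0.2 mM L-histidine, then incubated 16–20 h at 37 °C. Inhibition zones were scored by eye as strong, weak, partial or none.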

[15] = test system: Staphylococcus aureus; assay: Antibacterial activity against methicillin-resistant Staphylococcus aureus Mu50 assessed as growth inhibition at 1 mg/ml after 16 to 20 hrs; format: functional, organism-based
Outline: (§6)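 Disc diffusion assay. Filter discs carrying 10 µl of a 1 mg/ml solution were placed on evenly inoculated LB or minimal medium agar plates, then incubated 16–20 h at 37 °C. Growth inhibition was scored by eye on a graded scale (strong, weak, partial, none).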

[16] = test system: Staphylococcus aureus; assay: Antibacterial activity against methicillin-resistant Staphylococcus aureus USA300 assessed as growth inhibition at 1 mg/ml after 16 to 20 hrs; format: functional, organism-based; outline: as §6
[17] = test system: Staphylococcus aureus; assay: Antibacterial activity against clinical isolate of Staphylococcus aureus assessed as growth inhibition at 1 mg/ml after 16 to 20 hrs; format: functional, organism-based
[18] = test system: Staphylococcus aureus; assay: Antibacterial activity against methicillin-resistant Staphylococcus aureus Mu50 assessed as growth inhibition at 1 mg/ml after 16 to 20 hrs in presence of 0.2 mM L-histidine; format: functional, organism-based; outline: as §5
[19] = test system: Escherichia coli; assay: Antibacterial activity against clinical isolate of Escherichia coli assessed as growth inhibition at 1 mg/ml after 16 to 20 hrs; format: functional, organism-based
[20] = test system: Pseudomonas aeruginosa; assay: Antibacterial activity against Pseudomonas aeruginosa PAO1 assessed as growth inhibition at 1 mg/ml after 16 to 20 hrs in presence of 0.2 mM L-histidine; format: functional, organism-based
[21] = test system: Escherichia coli; assay: Antibacterial activity against Escherichia coli 1655 assessed as growth inhibition at 1 mg/ml after 16 to 20 hrs; format: functional, organism-based

Row | Compound | Activity [1] | Activity [2] | Activity [3] | Activity [4] | Activity [5] | Activity [6] | Activity [7] | Activity [8] | Activity [9] | Activity [10] | other results
1 | CSCC[C@@H](NCC[C@H](O)c1ccccc1)C(=O)O | inactive | inactive | Active | inactive | inactive | inactive |  |  |  |  | 
2 | O=C(O)C[C@H](NCc1ccco1)C(=O)Cc1ccc(Cl)cc1 | inactive | inactive |  | inactive | inactive | inactive |  |  |  |  | 
3 | CC(=O)C1=C(O)C(=O)N(CCC(=O)O)[C@@H]1c1ccc(C(C)C)cc1 | inactive | Active | Active | inactive | Active | Active | Active | Active | Active | Active | 
4 | Cc1oc(C(=O)O)cc1COc1ccc2c3c(c(=O)oc2c1C)CCC3 | inactive | inactive | inactive | Active | inactive | Active |  |  |  |  | 
5 | Cc1ncc(CO)c(CNc2ccc(Oc3ccccc3)cc2)c1O | Active |  | Active | Active | Active | Active |  |  |  |  | Activity [11]: Toxic
6 | Cc1c(OCC(=O)O)ccc2c(-c3ccccc3)cc(=O)oc12 | Active | Active | Active | Active | Active | Active |  |  |  |  | Activity [11]: Non-toxic; Activity [12]: Non-toxic
7 | CC(=O)C1C(O)C(=O)N(c2ccc(C(=O)O)cc2)[C@H]1c1ccccc1 (stereo partly specified) | Active | Active | Active | Active | Active | Active | inactive | inactive | inactive | inactive | 
8 | CCN(CCc1ccccc1)C(=O)CSc1ncccc1C(=O)O |  |  |  |  | Active |  | inactive | inactive | Active | Active | 
9 | C[C@@H](NC[C@@H](O)Cn1c2ccccc2c2ccccc21)C(=O)O | inactive | inactive | inactive | inactive | inactive | inactive |  |  |  |  | 
10 | O=C(O)CCCNC[C@@H](O)Cn1c2ccccc2c2ccccc21 | Active |  | inactive | Active |  | Active | Active | inactive | inactive | inactive | Activity [11]: Non-toxic
11 | O=C(O)C[C@H](c1ccncc1)c1c[nH]c2ccccc12 | inactive | Active | Active | Active |  | Active | Active | Active | Active | Active | 
12 | CC1(C)S[C@@H]2[C@H](NC(=O)[C@H](N)c3ccccc3)C(=O)N2[C@H]1C(=O)O [AMPICILLIN] |  |  |  |  |  |  |  |  |  |  | Activity [11]: Non-toxic; Activity [13]: inactive; Activity [14]: Active; Activity [15]: Active; Activity [16]: Active; Activity [17]: Active; Activity [18]: Active; Activity [19]: Active; Activity [20]: inactive; Activity [21]: Active
13 | O=C(O)c1ccc([C@H](O)[C@@H](O)c2ccccc2)cc1 | Active |  | inactive | Active | Active | Active |  |  |  |  | Activity [11]: Toxic
14 | CCCCc1cc(=O)oc2c(C)c(O[C@H](C)C(=O)O)ccc12 | inactive |  | Active | Active |  | Active | Active | Active | Active | Active | 
15 | CCc1cc(=O)oc2c3c(c(C)c(OCC(=O)O)c12)OC(C)(C)C=C3 |  | inactive | Active | inactive | Active | Active | inactive | inactive | Active | Active | 
16 | O=C1Nc2ccc(Cl)cc2C(c2cccc(O)c2)=N[C@H]1O | Active |  | Active |  | Active | Active |  |  |  |  | 
17 | CN(C)c1ccc(/C=N/Nc2ccc(S(=O)(=O)O)cc2)cc1 | inactive | inactive |  | inactive |  | inactive |  |  |  |  | 
18 | O=C(O)c1cccc(NC(=O)[C@H]2CCCC[C@@H]2C(=O)O)c1 | inactive | inactive | Active | inactive |  | inactive |  |  |  |  | 
